Source: ChEMBL document CHEMBL1139875, “Discovery of 4-aminobutyric acid derivatives possessing anticonvulsant and antinociceptive activities: a hybrid pharmacophore approach” (2007)
Calls of active or inactive are those of the source. The rule behind the calls is not given here.

Assays:
Rattus norvegicus [1] = experiment: Anti-cold allodynia effect in Sprague-Dawley rat CCI model assessed as duration of paw withdrawal at 100 mg/kg, ip after 0.5 hr; type: functional; conditions: route intraperitoneal
In short: (§1)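 CCI by sciatic nerve ligation under pentobarbital (65 mg/kg i.p.). Rats tested at baseline and 9 days post-surgery; those with allodynia dosed i.p. 100 mg/kg, vehicle 30% v/v PEG 400 in water. Acetone (100-200 µL) misted on midplantar affected paw; withdrawal duration recorded, three samples averaged, at least 3 min apart; n = 4.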

Rattus norvegicus [2] = experiment: Effect on spontaneous pain in Sprague-Dawley rat SNL model assessed as duration of paw withdrawal at 100 mg/kg, ip after 2.5 hrs; type: functional; conditions: route intraperitoneal
In short: (§2)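 Rats underwent left L5 spinal nerve ligation (Kim and Chung) under i.p. pentobarbital (65 mg/kg). Spontaneous pain is recorded for 5 min after 10 min acclimatization, as cumulative duration the ipsilateral paw is lifted, excluding locomotor lifts. Dosing is 100 mg/kg i.p. in 30% v/v PEG 400/water, with testing at 0.5–2.5 h. Four rats, mean ± SEM versus predrug, one-way ANOVA with Bonferroni.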

Rattus norvegicus [3] = experiment: Anti-cold allodynia effect in Sprague-Dawley rat CCI model assessed as duration of paw withdrawal 100 mg/kg, ip after 2 hr; type: functional; conditions: route intraperitoneal; in short: as §1
Mus musculus [4] = experiment: Neurotoxicity in Swiss Albino mouse at 300 mg/kg, ip after 0.5 hr by rotarod test; type: functional, organism-based; set-up: dose 300 mg/kg
In short: (§3)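 Swiss mice (20-25 g) are trained on an accelerating rotorod (10 rpm, 3.2 cm rod), then injected i.p. at 30, 100 or 300 mg/kg, with three per group. Neurotoxicity means failure to keep equilibrium for at least 1 min in each of three trials, checked at 0.5 and 4 h. The value reported is the minimum dose affecting half or more of the mice.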

Rattus norvegicus [5] = experiment: Effect on spontaneous pain in Sprague-Dawley rat SNL model assessed as duration of paw withdrawal at 100 mg/kg, ip after 1 hr; type: functional; conditions: route intraperitoneal; in short: as §2
Mus musculus [6] = experiment: Analgesic activity in Swiss Albino mouse assessed as number of acetic acid-induced writhing per 30 min after 100 mg/kg, ip; type: functional; conditions: route intraperitoneal
In short: (§4)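 Mice in groups of six dosed i.p. at 100 mg/kg, controls receiving 30% v/v PEG 400 in water. Writhing induced by i.p. 0.1 mL of 3% v/v acetic acid 1 h after drug. Writhes (abdominal stretch with at least one hind limb extended) counted over 30 min; % inhibition calculated. Mean ± SEM, Student's t test.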

Rattus norvegicus [7] = experiment: Effect on spontaneous pain in Sprague-Dawley rat CCI model assessed as duration of paw withdrawal at 100 mg/kg, ip after 0.5 hr; type: functional; conditions: route intraperitoneal
In short: (§5)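 CCI rats (n = 4) dosed 100 mg/kg i.p. (vehicle 30% v/v PEG 400 in water). After 10 min acclimatization in a cage 5 cm above ground, cumulative time the ipsilateral paw was held off the floor over 5 min recorded, excluding locomotion lifts. Mean ± SEM; ANOVA/Bonferroni versus predrug.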

Rattus norvegicus [8] = experiment: Effect on spontaneous pain in Sprague-Dawley rat SNL model assessed as duration of paw withdrawal at 100 mg/kg, ip after 2 hrs; type: functional; conditions: route intraperitoneal; in short: as §2
Mus musculus [9] = experiment: Anticonvulsant activity in Swiss Albino mouse at 300 mg/kg, ip after 0.5 hr by scSTY test; type: functional, organism-based; set-up: dose 300 mg/kg
In short: (§6)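 Mice (Swiss, 20-25 g) given i.p. doses of 30, 100 and 300 mg/kg under ADD program protocols, three per group, examined at 0.5 and 4 h in MES, scPTZ, scSTY or scPIC seizure tests. Value is the minimum dose protecting half or more of the mice.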

Mus musculus [10] = experiment: Anticonvulsant activity in Swiss Albino mouse at 300 mg/kg, ip after 0.5 hr by scPTZ test; type: functional, organism-based; set-up: dose 300 mg/kg; in short: as §6
Rattus norvegicus [11] = experiment: Effect on spontaneous pain in Sprague-Dawley rat SNL model assessed as duration of paw withdrawal at 100 mg/kg, ip after 1.5 hrs; type: functional; conditions: route intraperitoneal; in short: as §2
Rattus norvegicus [12] = species on record: Rattus norvegicus; experiment: Anti-dynamic allodynic effect in Sprague-Dawley rat CCI model assessed as latency to paw withdrawal after 2.5 hr; type: functional
In short: (§7)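 Rats with sciatic nerve chronic constriction injury (pentobarbital 65 mg/kg i.p. anaesthesia), baseline and day 9 testing, then drug per randomization table. After 10 min acclimatization, affected plantar surface stroked mildly with a cotton-bud; paw lift recorded. n = 4; retested 0.5-2.5 h post-dose.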

Rattus norvegicus [13] = experiment: Anti-cold allodynia effect in Sprague-Dawley rat CCI model assessed as duration of paw withdrawal 100 mg/kg, ip after 2.5 hr; type: functional; conditions: route intraperitoneal; in short: as §1
Rattus norvegicus [14] = experiment: Anti-cold allodynia effect in Sprague-Dawley rat CCI model assessed as duration of paw withdrawal 100 mg/kg, ip after 1 hr; type: functional; conditions: route intraperitoneal; in short: as §1
Rattus norvegicus [15] = species on record: Rattus norvegicus; experiment: Anti-dynamic allodynic effect in Sprague-Dawley rat CCI model assessed as latency to paw withdrawal after 1 hr; type: functional; in short: as §7
Rattus norvegicus [16] = species on record: Rattus norvegicus; experiment: Anti-dynamic allodynic effect in Sprague-Dawley rat CCI model assessed as latency to paw withdrawal after 0.5 hr; type: functional; in short: as §7
Mus musculus [17] = experiment: Anticonvulsant activity in Swiss Albino mouse at 300 mg/kg, ip after 4 hrs by MES test; type: functional, organism-based; set-up: dose 300 mg/kg; in short: as §6
Mus musculus [18] = experiment: Anticonvulsant activity in Swiss Albino mouse at 100 mg/kg, ip after 4 hrs by scPIC test; type: functional, organism-based; set-up: dose 100 mg/kg; in short: as §6
Mus musculus [19] = experiment: Analgesic activity in Swiss Albino mouse assessed as inhibition of acetic acid-induced writhing responses at 100 mg/kg, ip; type: functional; conditions: route intraperitoneal; in short: as §4
Mus musculus [20] = experiment: Anticonvulsant activity in Swiss Albino mouse at 300 mg/kg, ip after 4 hrs by scSTY test; type: functional, organism-based; set-up: dose 300 mg/kg; in short: as §6
Rattus norvegicus [21] = experiment: Effect on spontaneous pain in Sprague-Dawley rat CCI model assessed as duration of paw withdrawal at 100 mg/kg, ip after 1 hr; type: functional; conditions: route intraperitoneal; in short: as §5
Rattus norvegicus [22] = experiment: Effect on spontaneous pain in Sprague-Dawley rat CCI model assessed as duration of paw withdrawal at 100 mg/kg, ip after 2 hrs; type: functional; conditions: route intraperitoneal
In short: (§8)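 Unilateral CCI of sciatic nerve (Bennett and Xie) in Sprague-Dawley rats under i.p. pentobarbital sodium (65 mg/kg). Spontaneous pain is scored over 5 min after 10 min acclimatization, as cumulative time the ipsilateral paw is held off the floor. Paw lifts from locomotion or repositioning are excluded. Drug is given at 100 mg/kg i.p. with 30% v/v PEG 400 vehicle. Mean ± SEM, n = 4, compared with predrug by ANOVA/Bonferroni.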

Rattus norvegicus [23] = experiment: Anti-cold allodynia effect in Sprague-Dawley rat CCI model assessed as duration of paw withdrawal 100 mg/kg, ip after 1.5 hr; type: functional; conditions: route intraperitoneal; in short: as §1
Rattus norvegicus [24] = experiment: Effect on spontaneous pain in Sprague-Dawley rat CCI model assessed as duration of paw withdrawal at 100 mg/kg, ip after 1.5 hrs; type: functional; conditions: route intraperitoneal; in short: as §8
Rattus norvegicus [25] = experiment: Effect on spontaneous pain in Sprague-Dawley rat CCI model assessed as duration of paw withdrawal at 100 mg/kg, ip after 2.5 hrs; type: functional; conditions: route intraperitoneal; in short: as §8
Rattus norvegicus [26] = experiment: Effect on spontaneous pain in Sprague-Dawley rat SNL model assessed as duration of paw withdrawal at 100 mg/kg, ip after 0.5 hr; type: functional; conditions: route intraperitoneal; in short: as §2
Mus musculus [27] = experiment: Anticonvulsant activity in Swiss Albino mouse at 300 mg/kg, ip after 0.5 hr by MES test; type: functional, organism-based; set-up: dose 300 mg/kg; in short: as §6
Rattus norvegicus [28] = species on record: Rattus norvegicus; experiment: Anti-dynamic allodynic effect in Sprague-Dawley rat CCI model assessed as latency to paw withdrawal after 1.5 hr; type: functional; in short: as §7
Rattus norvegicus [29] = species on record: Rattus norvegicus; experiment: Anti-dynamic allodynic effect in Sprague-Dawley rat CCI model assessed as latency to paw withdrawal after 2 hr; type: functional; in short: as §7
Mus musculus [30] = experiment: Neurotoxicity in Swiss Albino mouse at 300 mg/kg, ip after 4 hrs by rotarod test; type: functional, organism-based; set-up: dose 300 mg/kg; in short: as §3

For `O=C(O)CCCNC(=O)NN=C(Cc1ccccc1)Cc1ccccc1`, which Activity (Rattus norvegicus [1]) is on record?
Its Activity is 24.6 s.

What about the Activity (Rattus norvegicus [2]) of the same compound?
The Activity was 7.4 s.

What about the Activity (Rattus norvegicus [3]) of the same compound?
The Activity was 9.1 s.

What about the Activity (Mus musculus [4]) of the same compound?
Its Activity is “inactive”.

What about the Activity (Rattus norvegicus [5]) of the same compound?
The Activity was 7.9 s.

And the Activity (Mus musculus [6])?
Its Activity is 10.3.

What about the Activity (Rattus norvegicus [7]) of the same compound?
The Activity was 9.2 s.

And the Activity (Rattus norvegicus [8])?
Its Activity is 11.8 s.

And the Activity (Mus musculus [9])?
The Activity was “Active”.

What about the Activity (Mus musculus [10]) of the same compound?
The Activity was “inactive”.

And the Activity (Rattus norvegicus [11])?
The Activity was 8.9 s.

And the Activity (Rattus norvegicus [12])?
The Activity was 10.3 s.

And the Activity (Rattus norvegicus [13])?
The Activity was 8.3 s.

And the Activity (Rattus norvegicus [14])?
The Activity was 11.6 s.

And the Activity (Rattus norvegicus [15])?
Its Activity is 13.5 s.

What about the Activity (Rattus norvegicus [16]) of the same compound?
Its Activity is 12 s.

What about the Activity (Mus musculus [17]) of the same compound?
The Activity was “inactive”.

What about the Activity (Mus musculus [18]) of the same compound?
Its Activity is “Active”.

And the inhibition in vivo at 100 mg/kg (Mus musculus [19])?
Its inhibition in vivo at 100 mg/kg is 94%.

And the Activity (Mus musculus [20])?
Its Activity is “Active”.

What about the Activity (Rattus norvegicus [21]) of the same compound?
The Activity was 9.7 s.

What about the Activity (Rattus norvegicus [22]) of the same compound?
Its Activity is 3.2 s.

What about the Activity (Rattus norvegicus [23]) of the same compound?
Its Activity is 10.4 s.

What about the Activity (Rattus norvegicus [24]) of the same compound?
The Activity was 1.3 s.

And the Activity (Rattus norvegicus [25])?
The Activity was 8.5 s.

What about the Activity (Rattus norvegicus [26]) of the same compound?
The Activity was 22.2 s.

What about the Activity (Mus musculus [27]) of the same compound?
Its Activity is “inactive”.

What about the Activity (Rattus norvegicus [28]) of the same compound?
Its Activity is 10.9 s.

And the Activity (Rattus norvegicus [29])?
The Activity was 10.9 s.

What about the Activity (Mus musculus [30]) of the same compound?
Its Activity is “inactive”.
